High-throughput results (PubChem)
KCNK3 block: human KCNK3 channel inhibition, primary screen. 340,000 tested, 0.84% active. O14649. AID 602410. B-score at 10 µM. CHO-KCNK3 thallium flux, FluxOR fluorescence; active compounds read low;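 active means B-score under library mean minus 4 SD, starting fluorescence ratio at most library mean plus 5 SD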;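 further: more negative B-score means stronger inhibition of thallium flux through KCNK3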
Target sequence (O14649 whole entry, looked up): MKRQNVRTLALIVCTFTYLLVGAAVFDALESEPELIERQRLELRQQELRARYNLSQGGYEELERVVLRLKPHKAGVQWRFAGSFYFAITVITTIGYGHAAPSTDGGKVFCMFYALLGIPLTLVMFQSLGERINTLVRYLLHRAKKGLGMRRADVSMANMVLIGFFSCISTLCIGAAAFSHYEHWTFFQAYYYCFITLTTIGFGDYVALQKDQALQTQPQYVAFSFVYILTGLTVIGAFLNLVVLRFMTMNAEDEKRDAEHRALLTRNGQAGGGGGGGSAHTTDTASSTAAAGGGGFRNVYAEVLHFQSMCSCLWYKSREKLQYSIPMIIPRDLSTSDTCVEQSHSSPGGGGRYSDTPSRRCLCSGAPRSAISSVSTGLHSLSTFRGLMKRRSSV
KCNK9 inh: inhibitors of human KCNK9 two-pore domain potassium channel. Q9NPC2. HEK293 KCNK9, FluxOR thallium flux fluorescence; active compounds read low. B-score at 10 µM. 310,000 tested, 1.2% active;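 active means ratio B-score over 3 SD below the library mean, with starting fluorescence within 5 SD of its mean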;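 further: negative B-score means less thallium flux so channel inhibition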
KCNQ1 inh: human KCNQ1 channel inhibition; P51787; CHO-K1 KCNQ1, FluxOR thallium flux fluorescence; active compounds read high; B-score at 10 µM; 310,000 tested, 1.3% active; AID 2642;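 active means compounds whose thallium flux B-score, printed positive for inhibition, exceeds three library SD while starting fluorescence stays within three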;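 further: channel opened by potassium depolarization with thallium stimulus after 20 min compound exposure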
Cl transport mod: modulates chloride dependent transport by human KCC2; Q9H2X9; KCC2 cells, thallium flux FluoZin-2 fluorescence; B-score of Tl+ flux slope (higher = more flux/activation; lower = inhibition) at 10 µM; 190,000 tested, 2.2% active;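 active means thallium flux slope and its plate-corrected score both differing from the plate sample mean at a set confidence after two filtering rounds, in either direction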;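 further: slope of fluorescence scaled to starting intensity during 10 to 20 s after thallium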
hERG protect: shields human hERG channel from block by proarrhythmic agents; 310,000 tested, 0.51% active; AID 1511; CHO-hERG, FluxOR thallium flux, dofetilide IC70 present; activation (rescue from dofetilide block), less the hit threshold, % at 10 µM; Q12809;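 active means activation above the mean of controls blocked by dofetilide plus 5 SD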;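 further: thallium influx through hERG after potassium depolarization seen as dye fluorescence rise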
KCNQ1 pot: potentiates or activates the human KCNQ1 potassium channel; CHO-K1 KCNQ1, thallium flux FluxOR fluorescence; active compounds read high; 310,000 tested, 0.35% active; AID 2648; P51787; B-score at 10 µM;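 active means fluorescence ratio B-score, a plate-corrected score, at least three library SD, with initial intensity B-score within 5 SD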
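Material: CHO-K1 cells stably expressing KCNQ1. Medium: assay buffer for compound exposure, DMSO matched across wells. Reagent: K+/Tl+ depolarizing stimulus. Compound dosing: single-concentration screen. Times: 37 °C overnight plating, 90-min dark dye load, 20-min compound pretreatment. Technique: FluxOR Tl+ flux fluorescence.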
KCNK3 confirm: human KCNK3 channel inhibition, confirmation assay; shares compounds with KCNK3 block; CHO-KCNK3 thallium flux, FluxOR fluorescence; 0% buffer, 100% carvedilol maximal block; ratio percent of control, % at 10 µM; 2,400 tested, 99% active;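 active means ratio percent of control, averaged over triplicates, above buffer control mean plus 5 SD, cut at about 64% in these data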;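 further: ratio is the fluorescence rise from min to max over baseline after thallium stimulus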
KCNK3 uninduced: activity in cells without induced KCNK3 expression. non-induced KCNK3 parental cells, FluxOR thallium flux; active compounds read low. shares compounds with KCNK3 block. 2,400 tested, 40% active. thallium flux ratio (lower = more inhibition) at 10 µM;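 active means thallium flux ratio, averaged over three wells, more than 5 SD below the buffer control mean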;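 further: host cells are CHO cells without KCNK3 induction; ratio is peak minus trough fluorescence over baseline then normalized to buffer controls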
The depositor's hits bear a star. Most compounds without a hit are left out; they make up all but 4.1% or so of the library.

What do the screens show for `Cc1ccccc1Cn1nc(C)c(NC(=O)c2sc3ccccc3c2Cl)c1C`?
KCNK3 block: -9*; KCNK9 inh: inactive; KCNQ1 inh: inactive; Cl transport mod: 0.36; hERG protect: -9; KCNQ1 pot: inactive; KCNK3 confirm: 149*; KCNK3 uninduced: 0.11*

What do the screens show for `COc1cc(CN(C)C(=O)C(=O)c2c[nH]c3ccccc23)ccc1O`?
KCNK3 block: inactive

What do the screens show for `O=C(Cn1nc(-c2ccccc2)nc1-c1ccccc1)OC1CCCCC1`?
KCNK3 block: -10*; KCNK9 inh: inactive; KCNQ1 inh: inactive; Cl transport mod: -0.31; hERG protect: -10; KCNQ1 pot: inactive; KCNK3 confirm: 104*; KCNK3 uninduced: inactive

How did C=CCOc1ccc(C(=O)c2ccccc2)c(OCC(=O)NC2(C#N)CCCC2)c1 do in these assays?
KCNK3 block: -8.7*; KCNK9 inh: inactive; KCNQ1 inh: inactive; hERG protect: -12; KCNQ1 pot: inactive; KCNK3 confirm: 90*; KCNK3 uninduced: inactive

Results for CCC(C)c1ccccc1N1CC(C(=O)N(C)CC(=O)Nc2cccc(F)c2)CC1=O (stereo not drawn) ?
KCNK3 block: inactive; KCNK9 inh: inactive; KCNQ1 inh: inactive; hERG protect: -8; KCNQ1 pot: inactive

How did Clc1ccccc1-c1nc(-c2ccc(Br)o2)no1 do in these assays?
KCNK3 block: -10*; KCNK9 inh: inactive; KCNQ1 inh: inactive; hERG protect: -2; KCNQ1 pot: inactive; KCNK3 confirm: 123*; KCNK3 uninduced: 0.15*

What do the screens show for `CCN(C[C@H]1N[C@@](C)(C(=O)OC)[C@H]2C(=O)N(Cc3ccccc3)C(=O)[C@@H]12)C(=O)Nc1ccc(F)cc1`?
KCNK3 block: inactive

Results for O=C(O)C(=O)/C(=C\c1cccc2ccccc12)c1ccc2ccccc2n1 ?
KCNK3 block: -9.1*; KCNK9 inh: inactive; KCNQ1 inh: inactive; hERG protect: -2; KCNQ1 pot: inactive; KCNK3 confirm: 137*; KCNK3 uninduced: inactive

Results for CN(C(=O)c1ccc(COc2ccccc2Cl)o1)c1ccccc1 ?
KCNK3 block: -9.9*; KCNK9 inh: inactive; KCNQ1 inh: inactive; hERG protect: -3; KCNQ1 pot: inactive; KCNK3 confirm: 82*; KCNK3 uninduced: inactive

How did CC(C)CC(=O)Nc1cccc(-c2nc3ccccc3[nH]2)c1 do in these assays?
KCNK3 block: -11*; KCNK9 inh: inactive; KCNQ1 inh: inactive; hERG protect: -20; KCNQ1 pot: inactive; KCNK3 confirm: 124*; KCNK3 uninduced: 0.12*

Results for Cc1sc2ncnc(N3CCC(C(=O)Nc4ccc(OC(F)F)c(Cl)c4)CC3)c2c1C ?
KCNK3 block: -13*; KCNK3 confirm: 142*; KCNK3 uninduced: 0.14*

Results for CCN1CCN(Cc2c(O)ccc3c2O/C(=C\c2ccc(C)cc2)C3=O)CC1 ?
KCNK3 block: inactive; KCNK9 inh: inactive; KCNQ1 inh: inactive; Cl transport mod: 0.073; hERG protect: -19; KCNQ1 pot: inactive

Results for Cn1c(=NC(=O)CCS(=O)(=O)c2ccccc2)sc2cc(F)ccc21 ?
KCNK3 block: inactive; KCNK9 inh: inactive; KCNQ1 inh: inactive; hERG protect: -12; KCNQ1 pot: inactive

How did C=CCn1c(SCc2c(C)noc2C)nc2ccccc2c1=O do in these assays?
KCNK3 block: inactive; KCNK9 inh: inactive; KCNQ1 inh: inactive; Cl transport mod: 0.083; hERG protect: -12; KCNQ1 pot: inactive

What do the screens show for `CCOC(=O)c1cnc(-n2nc(C)cc2C)nc1NC1CCCC1`?
KCNK3 block: -9.4*; KCNK9 inh: inactive; KCNQ1 inh: inactive; Cl transport mod: 0.41; hERG protect: -30; KCNQ1 pot: inactive; KCNK3 confirm: 131*; KCNK3 uninduced: 0.11*

Results for COCc1nnc(NC(=O)c2c(-c3c(Cl)cccc3Cl)noc2C)s1 ?
KCNK3 block: inactive; KCNK9 inh: inactive; KCNQ1 inh: inactive; hERG protect: -1; KCNQ1 pot: inactive

How did COc1ccccc1-n1c(SCC(=O)Nc2cc(C)on2)nc2c([nH]c3ccccc32)c1=O do in these assays?
KCNK3 block: -9.2*; KCNK9 inh: inactive; KCNQ1 inh: inactive; hERG protect: -13; KCNQ1 pot: inactive; KCNK3 confirm: 101*; KCNK3 uninduced: inactive

What do the screens show for `OC1COC(O)C(O)C1O` (stereo not drawn)?
KCNK3 block: inactive; KCNK9 inh: inactive; KCNQ1 inh: inactive; hERG protect: -5; KCNQ1 pot: inactive

Results for CCSc1nnc(-c2cccc(S(=O)(=O)N(CC)CC)c2)n1Cc1ccccc1 ?
KCNK3 block: -9.8*; KCNK9 inh: inactive; KCNQ1 inh: inactive; Cl transport mod: -0.99; hERG protect: -28; KCNQ1 pot: inactive; KCNK3 confirm: 93*; KCNK3 uninduced: inactive

Results for COc1cccc(N(C(=O)c2csnn2)C(C(=O)NC2CCCC2)c2ccccc2)c1 (stereo not drawn) ?
KCNK3 block: inactive; KCNK9 inh: inactive; KCNQ1 inh: inactive; hERG protect: -8; KCNQ1 pot: inactive

Results for COC(=O)N/N=C/c1cc(N=Nc2ccccc2)ccc1O ?
KCNK3 block: -11*; KCNK9 inh: -7.2*; KCNQ1 inh: inactive; Cl transport mod: 0.044; hERG protect: -22; KCNQ1 pot: inactive; KCNK3 confirm: 109*; KCNK3 uninduced: 0.15*

What do the screens show for `Cc1cc(CN2CCCCC2C(=O)Nc2ccc(Oc3cccnc3)cc2)oc1C` (stereo not drawn)?
KCNK3 block: inactive; KCNK9 inh: inactive; KCNQ1 inh: inactive; hERG protect: -8; KCNQ1 pot: inactive

What do the screens show for `COc1ccc(C2CC(=O)C=C(NCCC(C)C)C2)cc1` (stereo not drawn)?
KCNK3 block: -22*; KCNK9 inh: inactive; KCNQ1 inh: inactive; Cl transport mod: 0.14; hERG protect: -15; KCNQ1 pot: inactive; KCNK3 confirm: 111*; KCNK3 uninduced: inactive

Results for CCOC(=O)C1=C(C)NC2=C(C(=O)c3ccccc32)C1c1cccc2ccccc12 (stereo not drawn) ?
KCNK3 block: -11*; KCNK9 inh: inactive; KCNQ1 inh: inactive; Cl transport mod: 0.75; hERG protect: -4; KCNQ1 pot: inactive; KCNK3 confirm: 113*; KCNK3 uninduced: 0.15*
